Results reported in article PMC10234138 (Journal of Enzyme Inhibition and Medicinal Chemistry, 2023).
Several values for one entry are separate records, joined by “and”; a condition that tells them apart may be missing. Equal entries are not always repeated.

Assays:
[1] = system: four cancer cell lines (A-549, MCF-7, Panc-1, HT-29); test: Antiproliferative assay, average over four cancer cell lines; type: cell-based, human; details: for GI50: Homo sapiens, read-out: Antiproliferative activity, Average (GI50)
[2] = system: HT-29 (colon cancer cell line); test: Antiproliferative assay, HT-29; type: cell-based; details: Homo sapiens, HT-29, read-out: Antiproliferative activity IC50 ± SEM, HT-29
[3] = system: Panc-1 (pancreas cancer cell line); test: Antiproliferative assay, Panc-1; type: cell-based; details: Homo sapiens, PANC-1, read-out: Antiproliferative activity IC50 ± SEM, Panc-1
[4] = system: MCF-7 (breast cancer cell line); test: Antiproliferative assay, MCF-7; type: cell-based; details: Homo sapiens, MCF7, read-out: Antiproliferative activity IC50 ± SEM, MCF-7
Cell viability assay = type: cell-based; details: human, MCF-10A mammary gland epithelial cells
[5] = system: A-549 (epithelial cancer cell line); test: Antiproliferative assay, A-549; type: cell-based; details: Homo sapiens, A549, read-out: Antiproliferative activity IC50 ± SEM, A-549
EGFR^WT = EGFR^WT (Homo sapiens, UniProt P00533); test: EGFR inhibitory assay; type: biochemical
EGFR^WT, sequence (P00533 669-1210): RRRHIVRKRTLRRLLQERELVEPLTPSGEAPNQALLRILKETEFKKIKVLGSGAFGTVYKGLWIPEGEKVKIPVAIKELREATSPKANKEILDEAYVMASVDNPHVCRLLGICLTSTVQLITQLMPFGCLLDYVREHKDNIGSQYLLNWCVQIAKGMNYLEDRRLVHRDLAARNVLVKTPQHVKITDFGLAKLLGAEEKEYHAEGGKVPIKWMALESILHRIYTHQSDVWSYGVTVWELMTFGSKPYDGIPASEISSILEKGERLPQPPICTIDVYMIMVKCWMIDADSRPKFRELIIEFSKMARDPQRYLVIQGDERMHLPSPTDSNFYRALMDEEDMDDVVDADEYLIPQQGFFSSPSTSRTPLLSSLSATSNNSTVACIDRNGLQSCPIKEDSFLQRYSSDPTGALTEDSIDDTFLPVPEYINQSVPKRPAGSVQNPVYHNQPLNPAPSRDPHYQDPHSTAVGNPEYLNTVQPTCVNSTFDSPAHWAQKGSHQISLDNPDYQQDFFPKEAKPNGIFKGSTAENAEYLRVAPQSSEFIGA

EGFR^T790M = EGFR^T790M (Homo sapiens, UniProt P00533, T790M); test: biochemical
EGFR^T790M, sequence (P00533 25-1210 T790M): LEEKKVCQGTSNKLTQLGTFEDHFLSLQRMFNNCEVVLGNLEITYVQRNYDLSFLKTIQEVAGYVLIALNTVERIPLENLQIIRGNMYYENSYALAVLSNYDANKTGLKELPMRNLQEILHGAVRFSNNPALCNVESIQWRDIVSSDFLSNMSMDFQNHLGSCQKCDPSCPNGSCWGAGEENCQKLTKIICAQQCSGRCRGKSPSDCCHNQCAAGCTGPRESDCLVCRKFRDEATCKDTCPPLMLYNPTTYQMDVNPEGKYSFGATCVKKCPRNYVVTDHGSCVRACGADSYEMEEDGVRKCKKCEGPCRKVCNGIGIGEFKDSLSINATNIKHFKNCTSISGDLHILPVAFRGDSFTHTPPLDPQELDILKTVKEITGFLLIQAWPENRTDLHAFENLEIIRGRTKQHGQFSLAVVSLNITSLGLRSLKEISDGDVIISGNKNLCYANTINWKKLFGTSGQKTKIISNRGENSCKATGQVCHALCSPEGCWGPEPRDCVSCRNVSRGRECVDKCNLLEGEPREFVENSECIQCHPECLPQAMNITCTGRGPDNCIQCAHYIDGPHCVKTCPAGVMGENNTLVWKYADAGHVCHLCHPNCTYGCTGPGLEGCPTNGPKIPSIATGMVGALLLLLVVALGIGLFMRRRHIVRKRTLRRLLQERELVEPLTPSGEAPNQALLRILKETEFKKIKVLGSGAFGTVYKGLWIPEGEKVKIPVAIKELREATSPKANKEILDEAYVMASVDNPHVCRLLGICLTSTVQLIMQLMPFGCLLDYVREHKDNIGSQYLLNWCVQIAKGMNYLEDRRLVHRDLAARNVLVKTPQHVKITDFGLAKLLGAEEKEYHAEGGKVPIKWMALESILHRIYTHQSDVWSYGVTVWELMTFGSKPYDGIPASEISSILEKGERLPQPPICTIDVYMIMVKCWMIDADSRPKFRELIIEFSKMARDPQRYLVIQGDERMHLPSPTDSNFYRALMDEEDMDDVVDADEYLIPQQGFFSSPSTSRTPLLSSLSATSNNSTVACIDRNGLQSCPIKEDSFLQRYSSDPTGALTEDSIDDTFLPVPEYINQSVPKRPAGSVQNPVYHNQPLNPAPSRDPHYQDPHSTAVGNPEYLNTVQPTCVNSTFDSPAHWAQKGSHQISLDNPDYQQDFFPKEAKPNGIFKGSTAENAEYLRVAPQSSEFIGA

Caspase-8 = Caspase-8 assay in Panc-1; type: cell-based, human; details: Panc-1 cells; for Caspase-8 Fold change: vs control untreated cells
Bcl-2 = Bcl-2 assay in Panc-1; type: cell-based, human; details: Panc-1 cells; for Bcl-2 Fold reduction: vs control untreated cells
Caspase-3 = Caspase-3 assay in Panc-1; type: cell-based, human; details: Panc-1 cells; for Caspase-3 Fold change: vs control untreated cells
Bax = Bax assay in Panc-1; type: cell-based, human; details: Panc-1 cells; for Bax Fold change: vs control untreated cells
Outline: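 Bax protein in treated Panc-1 cells, read as concentration in pg/mL. Fold induction is relative to untreated Panc-1 control cells. Staurosporine serves as reference compound.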

[6] = antiproliferative, four cancer cell lines

Row | SMILES | GI50 [1] [µM] | fold less potent than compound 5f (GI50) [1, 6] [fold] | IC50 [2] [µM] | IC50 [3] [µM] | IC50 [4] [µM] | IC50 [5] [µM] | fold more potent than compound 5b (GI50) [1, 6] [fold] | IC50 (EGFR^WT) [µM] | IC50 (EGFR^T790M) [µM] | viability at 96 h, 50 µM (Cell viability assay) [%] | Caspase-8 Conc (Caspase-8) [ng/mL] | Caspase-8 Fold change (Caspase-8) | Bcl-2 Conc (Bcl-2) [ng/mL] | Bcl-2 Fold reduction (Bcl-2) | Caspase-3 Conc (Caspase-3) [pg/mL] | Bax Conc (Bax) | Bax Fold change (Bax) | Caspase-3 Fold change (Caspase-3) | Caspase-3 Fold change (Caspase-3; listed as 5 g) | Bax Conc (Bax; listed as 5 g) [pg/mL]
1 | CO/C=C/c1c(C(=O)NCCc2ccccc2)[nH]c2ccc(Cl)cc12 [Compound 5a, (E)-5-Chloro-3–(2-methoxyvinyl)-N-phenethyl-1H-indole-2-carboxamide] | 0.076 | 2.5 | 0.075 ± 0.008 | 0.073 ± 0.007 | 0.079 ± 0.008 | 0.075 ± 0.008 | – | – | – | 91 | – | – | – | – | – | – | – | – | – | –
2 | CO/C=C/c1c(C(=O)NCCc2ccc(N3CCCCC3)cc2)[nH]c2ccc(Cl)cc12 [Compound 5b, (E)-5-chloro-3–(2-methoxyvinyl)-N-(4-(piperidin-1-yl)phenethyl)-1H-indole-2-carboxamide] | 0.077 | – | 0.078 ± 0.007 | 0.075 ± 0.007 | 0.079 ± 0.007 | 0.076 ± 0.007 | – | – | – | 89 | – | – | – | – | – | – | – | – | – | –
3 | CO/C=C/c1c(C(=O)NCCc2cccc(N3CCCCC3)c2)[nH]c2ccc(Cl)cc12 [Compound 5c, (E)-5-chloro-3–(2-methoxyvinyl)-N-(3-(piperidin-1-yl)phenethyl)-1H-indole-2-carboxamide] | 0.047 | – | 0.047 ± 0.005 | 0.045 ± 0.005 | 0.049 ± 0.005 | 0.045 ± 0.005 | 1.6 | 0.102 ± 0.007 | – | 87 | – | – | – | – | – | – | – | – | – | –
4 | CO/C=C/c1c(C(=O)NCCc2ccc(N(C)C)cc2)[nH]c2ccc(Cl)cc12 [Compound 5d, (E)-5-chloro-N-(4-(dimethylamino)phenethyl)-3-(2-methoxyvinyl)-1H-indole-2-carboxamide] | 0.036 | – | 0.038 ± 0.004 | 0.035 ± 0.003 | 0.038 ± 0.003 | 0.034 ± 0.004 | – | 0.085 ± 0.005 | – | 89 | – | – | – | – | – | – | – | – | – | –
5 | CO/C=C/c1c(C(=O)NCCc2ccc(N3CCCC3)cc2)[nH]c2ccc(Cl)cc12 [Compound 5e, (E)-5-chloro-3-(2-methoxyvinyl)-N-(4-(pyrrolidin-1-yl)phenethyl)-1H-indole-2-carboxamide] | 0.07 | – | 0.071 ± 0.007 | 0.067 ± 0.007 | 0.073 ± 0.007 | 0.07 ± 0.007 | – | – | – | 90 | – | – | – | – | – | – | – | – | – | –
6 | CO/C=C/c1c(C(=O)NCCc2ccc(N3CCCC3C)cc2)[nH]c2ccc(Cl)cc12 (stereo not drawn) [Compound 5f, (E)-5-chloro-3-(2-methoxyvinyl)-N-(4-(2-methylpyrrolidin-1-yl)phenethyl)-1H-indole-2-carboxamide] | 0.029 | – | 0.03 ± 0.003 | 0.027 ± 0.003 | 0.03 ± 0.003 | 0.028 ± 0.003 | – | 0.068 ± 0.004 | 0.0095 ± 0.002 | 87 | 2.10 | 25 | 0.80 | 6 | 560.2 ± 5.0 | 305 pg/mL and 305.50 pg/mL | 37 | – | – | –
7 | CO/C=C/c1c(C(=O)NCCc2ccc(N3CCOCC3)cc2)[nH]c2ccc(Cl)cc12 [Compound 5g, (E)-5-chloro-3-(2-methoxyvinyl)-N-(4-morpholinophenethyl)-1H-indole-2-carboxamide] | 0.031 | – | 0.032 ± 0.003 | 0.03 ± 0.003 | 0.032 ± 0.003 | 0.03 ± 0.003 | – | 0.074 ± 0.005 | 0.0119 ± 0.003 | 89 | 1.97 | 23 | 0.84 | 6 | 542.5 ± 5.0 | 299.40 pg/mL | 36 | 8.3 | approximately 8 | 299
8 | C#Cc1cccc(Nc2ncnc3cc(OCCOC)c(OCCOC)cc23)c1 [Erlotinib, reference compound] | 0.033 | – | 0.03 ± 0.003 | 0.03 ± 0.003 | 0.04 ± 0.003 | 0.03 ± 0.003 | – | – | – | – | – | – | – | – | – | – | – | – | – | –
9 | CN[C@@H]1C[C@H]2O[C@@](C)([C@@H]1OC)n1c3ccccc3c3c4c(c5c6ccccc6n2c5c31)C(=O)NC4 [Staurosporine, reference compound] | – | – | – | – | – | – | – | – | – | – | 1.75 | 21 | 0.98 | 5 | 503.2 ± 4.0 | 276 pg/mL and 276.20 pg/mL | – | 7.6 | – | –

Second part, led by results:

Row | GI50 [1] [µM] | fold less potent than compound 5f (GI50) [1, 6] [fold] | IC50 [2] [µM] | IC50 [3] [µM] | IC50 [4] [µM] | IC50 [5] [µM] | fold more potent than compound 5b (GI50) [1, 6] [fold] | IC50 (EGFR^WT) [µM] | IC50 (EGFR^T790M) [µM] | SMILES | viability at 96 h, 50 µM (Cell viability assay) [%] | Caspase-8 Conc (Caspase-8) [ng/mL] | Caspase-8 Fold change (Caspase-8) | Bcl-2 Conc (Bcl-2) [ng/mL] | Bcl-2 Fold reduction (Bcl-2) | Caspase-3 Conc (Caspase-3) [pg/mL] | Bax Conc (Bax) | Bax Fold change (Bax) | Caspase-3 Fold change (Caspase-3) | Caspase-3 Fold change (Caspase-3; listed as 5 g) | Bax Conc (Bax; listed as 5 g) [pg/mL]
10 | 0.089 | – | 0.089 ± 0.009 | 0.085 ± 0.009 | 0.092 ± 0.009 | 0.089 ± 0.009 | – | – | – | CO/C=C/c1c(C(=O)NC(CO)Cc2ccccc2)[nH]c2ccc(Cl)cc12 (stereo not drawn) [Compound 6a, (E)-5-chloro-N-(1-hydroxy-3-phenylpropan-2-yl)-3-(2-methoxyvinyl)-1H-indole-2-carboxamide] | 86 | – | – | – | – | – | – | – | – | – | –
11 | 0.102 | – | 0.104 ± 0.01 | 0.097 ± 0.01 | 0.105 ± 0.01 | 0.102 ± 0.01 | – | – | – | CO/C=C/c1c(C(=O)NC2c3ccccc3-c3ccccc32)[nH]c2ccc(Cl)cc12 [Compound 6b, (E)-5-chloro-N-(9H-fluoren-9-yl)-3-(2-methoxyvinyl)-1H-indole-2-carboxamide] | 87 | – | – | – | – | – | – | – | – | – | –
12 | 0.066 | – | 0.064 ± 0.006 | 0.062 ± 0.006 | 0.069 ± 0.006 | 0.067 ± 0.006 | – | – | – | CO/C=C/c1c(C(=O)NCc2ccccc2)[nH]c2ccc(Cl)cc12 [Compound 6c, (E)-N-benzyl-5-chloro-3-(2-methoxyvinyl)-1H-indole-2-carboxamide] | 85 | – | – | – | – | – | – | – | – | – | –
13 | 0.085 | – | 0.085 ± 0.008 | 0.081 ± 0.008 | 0.087 ± 0.008 | 0.085 ± 0.008 | – | – | – | CO/C=C/c1c(C(=O)N2CCN(c3ccccc3)CC2)[nH]c2ccc(Cl)cc12 [Compound 6d, (E)-(5-chloro-3–(2-methoxyvinyl)-1H-indol-2-yl)(4-phenylpiperazin-1-yl) methanone] | 89 | – | – | – | – | – | – | – | – | – | –
14 | 0.045 | – | 0.045 ± 0.005 | 0.043 ± 0.004 | 0.047 ± 0.005 | 0.045 ± 0.005 | – | 0.098 ± 0.007 | – | CO/C=C/c1c(C(=O)N2CCC(Cc3ccccc3)CC2)[nH]c2ccc(Cl)cc12 [Compound 6e, (E)-(4-benzylpiperidin-1-yl)(5-chloro-3–(2-methoxyvinyl)-1H-indol-2-yl) methanone] | 91 | – | – | – | – | – | – | – | – | – | –
15 | 0.041 | – | 0.042 ± 0.004 | 0.038 ± 0.004 | 0.042 ± 0.004 | 0.04 ± 0.004 | – | 0.093 ± 0.006 | – | CO/C=C/c1c(C(=O)NCc2nc3ccccc3[nH]2)[nH]c2ccc(Cl)cc12 [Compound 6f, (E)-N-((1H-benzo[d]imidazol-2-yl)methyl)-5-chloro-3–(2-methoxyvinyl)-1H-indole-2-carboxamide] | 89 | – | – | – | – | – | – | – | – | – | –
16 | 0.054 | – | 0.055 ± 0.005 | 0.051 ± 0.005 | 0.057 ± 0.005 | 0.053 ± 0.005 | – | – | – | O=c1c2[nH]c3ccc(Cl)cc3c2ccn1CCc1ccccc1 [Compound 7a, 6-chloro-2-phenethyl-2,9-dihydro-1H-pyrido[3,4-b]indol-1-one] | 90 | – | – | – | – | – | – | – | – | – | –
17 | 0.057 | – | 0.057 ± 0.006 | 0.055 ± 0.005 | 0.059 ± 0.006 | 0.057 ± 0.006 | – | – | – | O=c1c2[nH]c3ccc(Cl)cc3c2ccn1CCc1ccc(N2CCCCC2)cc1 [Compound 7b, 6-chloro-2–(4-(piperidin-1-yl)phenethyl)-2,9-dihydro-1H-pyrido[3,4-b]indol-1-one] | 89 | – | – | – | – | – | – | – | – | – | –
